# Rows were chosen to be rich in hits. Some 2.7% of all compounds tested hit in one or more screens of this group.
# CTSL1 counter: Fasciola hepatica cathepsin L1 inhibitors, primary screen, counter-screen for PFM18AAP inhibitor project, biochemical, QFRET, fluorogenic peptide substrate. recombinant F. hepatica cathepsin L1, Z-Leu-Arg-MCA fluorescence. inhibition, % at 5.96 µM. hit rate 0.49% among 300,000. AID 1906, 2009;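 active = inhibition above the mean of all tested compounds plus 3 SD, set per screening campaign, cut at about 17% in these data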;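 also: 0% = plate median of test compound wells and 100% = 1 µM Z-Phe-Ala-diazomethylketone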
# M18AAP inhibitor: PfM18AAP inhibitors, malaria aminopeptidase, primary screen, biochemical, QFRET, recombinant enzyme; M18 aspartyl aminopeptidase (Plasmodium falciparum 3D7); H-Glu-NHMec fluorogenic cleavage; inhibition, % at 7.35 µM; hit rate 1.2% among 290,000; AID 1822, 2009;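 active = inhibition above the campaign mean inhibition over all tested compounds plus 3 SD, cut at about 28% in these data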;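 also: 0% = plate median of test compound wells and 100% = 2 mM ZnCl2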
# IMP-1 inh-1: IMP-1 metallo-beta-lactamase inhibitors, primary screen, biochemical, epi-absorbance readout, Pseudomonas aeruginosa enzyme | hit rate 0.45% among 290,000 | metallo-beta-lactamase IMP-1 (Pseudomonas aeruginosa) | inhibition, % at 5.6 µM | purified IMP-1, nitrocefin hydrolysis, epi-absorbance fluorescence;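 active = inhibition above the mean plus 3 SD of all compounds in the same screening run, cut at about 4.5% in these data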;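 also: 0% = IMP-1 with DMSO and 100% = DMSO wells lacking enzyme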
#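 System: Purified recombinant IMP-1 metallo-beta-lactamase enzyme | Measured by: Fluorescence quenching readout, ex 480/em 530 nm | Replication: Singlicate | Incubation: 15 min preincubation plus 25 min reaction at 25 °C | Evaluation: Percent inhibition from optical density relative to buffer-blank wells | Benchmarks: DMSO with and without IMP-1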
# VIM-2 inhibitor: VIM-2 metallo-beta-lactamase inhibitors, primary screen, biochemical, epi-absorbance readout, Pseudomonas aeruginosa enzyme; purified VIM-2, nitrocefin hydrolysis, epi-absorbance fluorescence; inhibition, % at 5.6 µM; hit rate 0.89% among 290,000;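 active = inhibition above the mean of all tested compounds plus 3 SD, cutoff set per screening run, cut at about 7.5% in these data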;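 also: red hydrolysis product quenches plate fluorescence so inhibitors raise well fluorescence; 0% = enzyme with DMSO and 100% = DMSO without enzyme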
# IMP-1 inh-2: IMP-1 metallo-beta-lactamase inhibitors, confirmation, selectivity assay for selective VIM-2 inhibitor project, biochemical, epi-absorbance readout, triplicate | purified IMP-1, nitrocefin hydrolysis, epi-absorbance fluorescence | 1,300 tested, under 10 active | shares compounds with VIM-2 inhibitor | inhibition, % at 5.6 µM; call rule not given here;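 also: 0% = enzyme with vehicle and 100% = vehicle without enzyme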
# VIM-2 FRET inh: VIM-2 inhibitors in FRET format, confirmation, artefact control for selective VIM-2 inhibitor project, biochemical, epi-absorbance artifact exclusion. shares compounds with VIM-2 inhibitor. purified VIM-2, CCF2 FRET substrate hydrolysis. inhibition, % at 5.6 µM. hit rate 23% among 1,300. AID 1857, 2009;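 active = inhibition above the mean of all tested compounds plus 3 SD, cut at about 19% in these data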;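 also: 0% = VIM-2 plus DMSO and 100% = no enzyme wells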
# TEM-1 inh: TEM-1 serine beta-lactamase inhibitors, counter-screen for VIM-2 inhibitor project, biochemical, epi-absorbance, HTS; shares compounds with VIM-2 inhibitor; Purified TEM-1, nitrocefin hydrolysis, epi-absorbance fluorescence; inhibition, % at 5.6 µM; hit rate 3% among 1,300; AID 1866, 2009;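 active = inhibition above that campaign's mean inhibition plus 3 SD, cut at about 0.46% in these data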;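 also: 0% = TEM-1 with DMSO and 100% = TEM-1 with 100 µM potassium clavulanate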
# Target sequence (P62593 whole entry, looked up): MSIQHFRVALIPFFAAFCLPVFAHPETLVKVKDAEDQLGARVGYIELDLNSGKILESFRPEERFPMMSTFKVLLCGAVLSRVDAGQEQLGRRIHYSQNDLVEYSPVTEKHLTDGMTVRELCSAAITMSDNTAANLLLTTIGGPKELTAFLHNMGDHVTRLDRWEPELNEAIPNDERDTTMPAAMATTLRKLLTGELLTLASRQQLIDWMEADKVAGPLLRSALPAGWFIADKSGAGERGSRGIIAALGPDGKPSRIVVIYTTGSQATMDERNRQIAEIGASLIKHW
# VIM-2 confirm 2: VIM-2 metallo-beta-lactamase inhibitors, confirmation, biochemical, epi-absorbance, hits shared with IMP-1 screen; shares compounds with VIM-2 inhibitor; purified VIM-2, nitrocefin hydrolysis; inhibition, % at 5.6 µM; hit rate 96% among 1,300; AID 2187, 2009;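 active = inhibition of the VIM-2 beta-lactamase enzyme above about 11% from the earlier first-round screen, limit read from the data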;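 also: 0% = VIM-2 with DMSO and 100% = buffer wells without enzyme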
# * hit, by the source's call; . = no result given.
SMILES,CTSL1 counter,M18AAP inhibitor,IMP-1 inh-1,VIM-2 inhibitor,IMP-1 inh-2,VIM-2 FRET inh,TEM-1 inh,VIM-2 confirm 2
Cc1cc(C)cc(OC(=O)COc2ccccc2C)c1,-22,-3,0,0,.,.,.,.
C=CCOc1ccc(C(=O)/C=C2/C(=O)Nc3ccccc32)cc1,-1,8,-4,-3,.,.,.,.
Cc1noc(C)c1COc1ccc(C(=O)NNC(=O)c2ccccc2O)cc1,-1,.,.,.,.,.,.,.
Cc1c(C(=O)Nc2cccc([N+](=O)[O-])c2)sc2ncn(CC(=O)N3CCOCC3)c(=O)c12,-2,1,-1,-1,.,.,.,.
COc1cccc(CNC(=O)C2CCN(S(=O)(=O)c3ccc4c(c3)CC(C)N4C(C)=O)CC2)c1 (configuration not stated),-6,-1,-2,-5,.,.,.,.
COc1ccc(OCc2nnc(SCc3ccc(C(=O)O)cc3)o2)cc1,-6,-5,0,1,.,.,.,.
O=C1C(=O)N(c2nccs2)C(c2ccccc2F)/C1=C(\O)c1ccc2c(c1)OCCO2 (configuration not stated),2,3,1,21*,-3,33*,-5,22*
CC(=O)N/N=C/c1cc(C(C)(C)C)cc(/C=N/NC(C)=O)c1O,5,2,1,39*,2,10,-4,55*
CC(C)Cn1c(-c2ccco2)n[nH]c1=S,-6,9,-4,17*,-3,49*,-8,31*
COCCCNC(=O)c1cc2c(=O)n3cccc(C)c3nc2n(C(C)C)c1=N,2,4,-4,13*,0,-79,1.1*,28*
Cc1ccc(C)n1CCN1CCN(C(=O)CSc2nc3ccccc3nc2N2CCOCC2)CC1,1,9,-1,16*,-3,-5,-8,15*
COc1ccc([N+](=O)[O-])cc1NC(=O)c1ccccc1N(C)S(C)(=O)=O,3,3,-3,-3,.,.,.,.
CN(C)CCNS(=O)(=O)c1ccc(N2CCN(c3ccc(F)cc3)CC2)c([N+](=O)[O-])c1,-2,-3,-3,15*,-3,34*,-8,24*
COc1ccc([C@@H]2CC=C(C(=O)O)[C@H](c3ccccc3F)N2S(=O)(=O)c2ccc(C)cc2)cc1OC,0,.,.,.,.,.,.,.
COc1ccc(-c2cc(C(F)(F)F)nc(N3CCN(C)CC3)n2)cc1,0,-23,-4,17*,-2,36*,-7,25*
CCc1cc(=O)oc2cc(C)cc(OCC(=O)NCc3cccnc3)c12,-1,-8,-4,6,.,.,.,.
COc1ccc(-c2c[n+]3c4n2CCCCC4=C(c2ccc(Br)cc2)C3)cc1,3,-6,-4,14*,-1,-5,2.5*,13*
COc1cccc(-n2c(CNC(=O)OC(C)(C)C)n[nH]c2=S)c1,-1,11,-5,19*,-5,44*,-7,27*
Cc1nn(C)c(C(=O)Nc2c(C)nn(Cc3c(F)c(F)c(F)c(F)c3F)c2C)c1Br,.,-5,-2,-3,.,.,.,.
Cc1c(OC(C)C(=O)NCC(O)c2ccccc2)ccc2c3c(c(=O)oc12)CCC3 (configuration not stated),-3,1,0,19*,-3,-1,-8,24*
CC(=O)c1cccc(NC(=O)c2ccc3ccccc3c2)c1,2,6,-2,-1,.,.,.,.
ClCc1csc(-c2ccccc2Cl)n1,0,10,-4,-4,.,.,.,.
CCOC(=O)c1cnc(-n2nc(C)cc2C)nc1NC1CCCCC1,-2,-1,-5,14*,-6,-28,-7,28*
Cn1c(N)c(C(=O)COC(=O)c2cc(-c3ccco3)nc3ccccc23)c(=O)n(C)c1=O,.,-11,4,14*,-2,-20,-5,37*
Cn1c(N)c(C(=O)COC(=O)c2cc(C3CC3)nc3ccccc23)c(=O)n(C)c1=O,0,2,-3,13*,-2,9,-7,63*
SMILES,CTSL1 counter,M18AAP inhibitor,IMP-1 inh-1,VIM-2 inhibitor,IMP-1 inh-2,VIM-2 FRET inh,TEM-1 inh,VIM-2 confirm 2
O=c1c(Cc2ccc(F)cc2)c(O)ccn1Cc1cccc(Cl)c1,-1,-1,-1,-2,.,.,.,.
O=c1c2ccccc2oc2cc(NCCCn3ccnc3)ccc12,-2,-5,-2,1,.,.,.,.
Cc1cc(NCCCn2ccnc2)n2ncc(-c3ccccc3)c2n1,2,-4,-2,57*,-1,-14,1.4*,73*
Cc1ccc(NC(=O)C(C)S)cc1 (configuration not stated),-9,7,-1,9.6*,1,4,-6,30*
CC12CCC(=O)N1C(C(=O)NNC(=O)c1ccccc1)CS2 (configuration not stated),-8,.,.,.,.,.,.,.
Cc1nc(N2CCOCC2)c2oc3ccccc3c2n1,0,-1,-1,19*,-3,-4,-4,34*
CC(Oc1ccc2c(-c3ccccc3)cc(=O)oc2c1)C(=O)NCCN1CCOCC1 (configuration not stated),4,0,-3,0,.,.,.,.
N#Cc1cccc(Nc2c3c(nc4ccccc24)CCC3)c1,0,9,-2,2,.,.,.,.
O=C(CSc1nnc(NC(=O)c2ccccc2[N+](=O)[O-])s1)NC1CCCC1,0,5,-2,15*,-3,32*,-7,19*
CCc1nc(N2CCN(Cc3ccc4c(c3)OCO4)CC2)c2oc3ccccc3c2n1,2,-6,-3,-1,.,.,.,.
Cc1nnc2ccc(-c3cccc(NC(=O)c4ccco4)c3)nn12,-5,3,-1,15*,-2,1,-8,25*
CC(=O)c1ccc(Nc2nc(-c3cccnc3)cs2)cc1,.,1,-3,14*,-3,-4,-7,15*
COc1ccc(-c2cc(C(F)(F)F)nc(N3CCN(C)CC3)n2)cc1OC,4,-25,0,18*,-2,1,-6,30*
COc1ccc(C(=O)C2CCCN(C(=O)Cc3c(C)noc3C)C2)cc1OC (configuration not stated),1,3,-3,-1,.,.,.,.
Cc1cc(OC(C)C(=O)NCCCn2ccnc2)c2c(C)c(C)c(=O)oc2c1 (configuration not stated),-3,2,-1,64*,-3,-5,-6,74*

# Bioassay records deposited in PubChem by The Scripps Research Institute Molecular Screening Center.
